Reference: article PMC7032090 (Asian Journal of Pharmaceutical Sciences, 2019)

Columns and labels:
[1] = tested on: Caco-2 cells; assay: In vitro cytotoxicity; type: cell-based; conditions: for IC50: Homo sapiens, Caco-2, 48 h, read-out: IC50 Caco-2; for IC50 in Caco-2 cells, fold greater than 5-FU: MTT, 48 h
Method in brief: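 Caco-2 cells seeded at 5 × 10^3 per well and grown 24 h. Cells were exposed to a concentration gradient of test compound for 48 h. Medium was replaced with 20% MTT medium for 4 h at 37 °C, then formazan was dissolved in DMSO for 15 min. Absorbance was read at 490 nm and IC50 calculated.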

[2] = Chemical stability in different pH hydrochloride and phosphate buffers at 37 °C; type: physicochemical; conditions: for half-life at 80 µg/ml: hydrochloride or phosphate buffer (PBS); for T1/2: pH 6.8, 37 °C, 80 µg/ml
Method in brief: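 Test compound at 80 µg/ml in pH 1.2, 6.8 or 7.4 solution, shaken at 37 °C. Samples were taken at 0, 0.083, 0.25, 0.5, 1, 2, 4, 8, 12, 24 and 48 h. Each sample was centrifuged at 13 000 rpm for 10 min and quantified by HPLC.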

[3] = tested on: Caco-2 cells; assay: Caco-2 cell uptake study; type: cell-based; conditions: for Uptake in untreated cells (without butyric acid induction): cells without induction vs butyric acid-treated; for Caco-2 uptake, fold higher than 5-FU: drug concentration 1 mM, uptake time 10 min, butyric acid-induced cells
Method in brief: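 Caco-2 cells seeded in 24-well plates at 1 × 10^4 per well and grown 15 d. Medium was switched to butyric acid-containing medium on day 7 to induce MCT1. Uptake ran at 37 °C at set times and concentrations, with or without inhibitor at 2.5 mM. Cells were washed three times with cold PBS, collected in water and sonicated. Drug was measured by UPLC-MS/MS and normalised to BCA protein.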

[4] = Enzymatic stability in rat hepatic homogenates; type: in vitro ADME; conditions: Sprague-Dawley, liver homogenate
Method in brief: (§1)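 Matrices from Sprague-Dawley rats: plasma from orbital blood stored at −80 °C, and liver or intestine washed in saline, homogenised on ice at 1:3 tissue:saline, with cold-centrifuged supernatant used. Test compound at 80 µg/ml, shaken at 37 °C, sampled 0–48 h. Samples were quenched with methanol (1:3), vortexed 2 min and centrifuged 13 000 rpm for 10 min. Supernatant was analysed by HPLC.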

[5] = tested on: Caco-2 monolayer; assay: Caco-2 cell permeability; type: in vitro ADME; conditions: AP → BL transport
Method in brief: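 Caco-2 cells seeded on Transwell inserts at 1 × 10^4 per well. After the first week, medium contained butyric acid up to 21 d, and monolayers with TEER above 300 Ω cm2 were used. Monolayers were washed with 37 °C HBSS and equilibrated for 30 min. Drug was added apically with HBSS basolaterally. BL was sampled with replacement at 5–120 min, with or without inhibitor (2.5 mM). Samples were analysed by UPLC-MS/MS and Papp calculated.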

[6] = In situ single-pass intestinal perfusion study; type: in vivo, Sprague-Dawley (SD) rats; conditions: for absorption rate constant (Ka), fold higher than 5-FU / apparent permeability coefficient (Papp), fold higher than 5-FU: colon, 0.5 mM, rat
Method in brief: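 Sprague-Dawley rats (220–240 g) were anaesthetised with 20% urethane, and ileum and colon segments were cannulated. Segments were pre-perfused with blank MES buffer for 20 min, then with test compound at 0.5 mM in MES buffer. Inlet and outlet perfusate were collected and weighed at set times. Samples were methanol-precipitated (1:3) and analysed by HPLC. Ka and Papp were derived from concentrations, volumes, segment radius and length, and flow rate.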

[7] = Enzymatic stability in rat intestinal homogenates; type: in vitro ADME; conditions: Sprague-Dawley, intestinal homogenate
Method in brief: as §1

[8] = Enzymatic stability in rat plasma; type: in vitro ADME; conditions: Sprague-Dawley
Method in brief: as §1

[9] = tested on: Kunming mice; assay: In vivo safety evaluation; conditions: 40 mg/kg intragastrically, 7 d continuous
Method in brief: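 Male Kunming mice (18–22 g), nine in 3 groups, received PBS, 5-FU or test compound intragastrically at 40 mg/kg for 7 consecutive days. Duodenum, jejunum, ileum and colon (plus major organs) were fixed in 10% formalin, then embedded, dewaxed, stained and examined microscopically.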

[10] = In vivo pharmacokinetics; design: species or system Sprague-Dawley rats; conditions: 8 mg/kg
Method in brief: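 Male Sprague-Dawley rats (200–220 g), 5 per group. Oral dosing was 20 mg/kg 5-FU equivalent; one group received 5-FU iv at 8 mg/kg for absolute bioavailability. Plasma was collected at set times. Samples were precipitated with methanol plus internal standard, dried under nitrogen at 37 °C and reconstituted in methanol:water 15:85. Prodrug and 5-FU were measured together by UPLC-MS/MS (C18, water/acetonitrile gradient, MRM).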

[11] = male, Sprague-Dawley, rat, plasma, iv

half-life at 80 µg/ml ([2]; pH 1.2) [days]	half-life at 80 µg/ml ([2]; pH 7.4) [days]	T1/2 [2]	Uptake in untreated cells (without butyric acid induction) [3]	Caco-2 uptake, fold higher than 5-FU [3] [fold]	half-life at 80 µg/ml [4] [min]	membrane permeability AP → BL, fold greater than 5-FU [5] [fold]	absorption rate constant (Ka), fold higher than 5-FU [6] [fold]	apparent permeability coefficient (Papp), fold higher than 5-FU [6] [fold]	Ka and Papp values on co-incubating with quercetin (MCT1 inhibitor) ([6]; in situ perfusion with quercetin)	half-life at 80 µg/ml [7] [min]	half-life at 80 µg/ml [8] [min]	Fabs ([10]; i.v., rat (reference)) [%]	Cmax [10, 11] [ng/mL]	Tmax [10, 11] [min]	half-life [10, 11] [min]	Structure (SMILES)	IC50 [1] [µM]	IC50 in Caco-2 cells, fold greater than 5-FU [1] [fold]	Intestinal histology (duodenum, jejunum, ileum, colon; H&E) [9]	Systemic histology (heart, liver, spleen, lung, kidney; H&E) [9]
1.596 ± 0.00417	5.95 ± 1.53	No hydrolysis	significantly decreased	2.2	582 ± 180	8.5	1.1	1.1	significantly decreased	204 ± 12	1180 ± 306	–	–	–	–	O=C(O)CCCCC(=O)OCn1cc(F)c(=O)[nH]c1=O [HDA-5-FU, Hexanedioic acid mono-(5-fluoro-2,4-dioxo-3,4-dihydro-2H-pyrimidin-1-ylmethyl) ester]	500.8 ± 1.32	6.4	–	–
1.53 ± 0.0958	6.34 ± 0.546	No hydrolysis	significantly decreased	5.5	< 15	13.1	3.8	3.3	–	72 ± 6	918 ± 66	–	–	–	–	O=C(O)CCCCCCC(=O)OCn1cc(F)c(=O)[nH]c1=O [OA-5-FU, octanedioic acid mono-(5-fluoro-2,4-dioxo-3,4-dihydro-2H-pyrimidin-1-ylmethyl) ester]	317.7 ± 1.1	4.1	No significant toxicity	–
–	–	–	–	–	–	–	–	–	–	–	–	100	11200	4.8	17.4 ± 3.6	O=c1[nH]cc(F)c(=O)[nH]1 [5-FU, 5-Fluorouracil]	77.8 ± 1.11	–	inflammatory cell infiltration occurred in the duodenum, jejunum and ileum tissues	the liver cells were wrinkled, the nuclei were pyknotic
